The source made the active and inactive calls. The calls are words filed in the database; no cut-off is given here.
What was measured:
A2780 [1] = assay: Cytotoxicity against human A2780 cells after 96 hrs by SRB assay; assay type: functional, cell-based; settings: A2780, 96 h
[2] = Cytotoxicity against human 518A2 cells after 96 hrs by SRB assay; assay type: functional, cell-based; settings: 518A2, 96 h
HT-29 = assay: Cytotoxicity against human HT-29 cells after 96 hrs by SRB assay; assay type: functional, cell-based; settings: HT-29, 96 h
A2780 [3] = assay: Induction of apoptosis in human A2780 cells assessed as necrotic cells at 30 uM after 24 hrs by annexin V/propidium iodide staining-based FACS analysis (reference value: 1.78%); assay type: functional
A2780 [4] = assay: Induction of apoptosis in human A2780 cells assessed as DNA ladder formation at 30 uM after 24 hrs by electrophoresis; assay type: functional, cell-based
Procedure, shortened: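 A2780 cells were exposed to 30 µM compound for 24 h. Floating (dead) cells were collected and washed with PBS, and DNA fragmentation was examined by gel laddering alongside an untreated control.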

A2780 [5] = assay: Induction of apoptosis in human A2780 cells at 30 uM after 24 hrs by annexin V/propidium iodide staining-based FACS analysis; assay type: functional
MCF7 = assay: Cytotoxicity against human MCF7 cells after 96 hrs by SRB assay; assay type: functional, cell-based; settings: MCF7, 96 h
A549 = assay: Cytotoxicity against human A549 cells after 96 hrs by SRB assay; assay type: functional, cell-based; settings: A549, 96 h
A2780 [6] = assay: Induction of apoptosis in human A2780 cells assessed as vital cells at 30 uM after 24 hrs by annexin V/propidium iodide staining-based FACS analysis (reference value: 82.15%); assay type: functional
8505C = assay: cells; assay type: functional, cell-based; settings: Homo sapiens, 96 h
A2780 [7] = assay: Induction of apoptosis in human A2780 cells assessed as necrotic cells at 30 uM after 24 hrs by annexin V/propidium iodide staining-based FACS analysis (reference value: 6.37%); assay type: functional
A2780 [8] = assay: Induction of apoptosis in human A2780 cells assessed as secondary necrotic cells at 30 uM after 24 hrs by annexin V/propidium iodide staining-based FACS analysis (reference value: 9.71%); assay type: functional
NIH3T3 = assay: Cytotoxicity against mouse NIH/3T3 cells after 96 hrs by SRB assay; assay type: ADME, cell-based; settings: NIH3T3, 96 h
A2780 [9] = assay: Cell cycle arrest in human A2780 cells assessed as accumulation at G1 phase at 30 uM by propidium iodide staining-based FACS analysis (reference value: 51.839 %); assay type: functional
A2780 [10] = assay: Cell cycle arrest in human A2780 cells assessed as accumulation at G2 phase at 30 uM by propidium iodide staining-based FACS analysis (reference value: 15.721 %); assay type: functional
A2780 [11] = assay: Cell cycle arrest in human A2780 cells assessed as accumulation at S phase at 30 uM by propidium iodide staining-based FACS analysis (reference value: 32.439 %); assay type: functional
A2780 [12] = assay: Cell cycle arrest in human A2780 cells at 30 uM by propidium iodide staining-based FACS analysis; assay type: functional

Row | Structure (SMILES) | IC50 (8505C) [µM] | IC50 (A2780 [1]) [µM] | IC50 [2] [µM] | IC50 (HT-29) [µM] | Activity (A2780 [3]) [%] | Activity (A2780 [4]) | Activity (A2780 [5]) [%] | IC50 (MCF7) [µM] | IC50 (A549) [µM] | Activity (A2780 [6]) [%] | Activity (A2780 [7]) [%] | Activity (A2780 [8]) [%] | IC50 (NIH3T3) [µM] | Activity (A2780 [9]) [%] | Activity (A2780 [10]) [%] | Activity (A2780 [11]) [%] | Activity (A2780 [12])
1 | COC(=O)[C@]12CCC(C)(C)C[C@H]1C1=CC[C@@H]3[C@@]4(C)C[C@@H](O)[C@H](O)C(C)(C)[C@@H]4CC[C@@]3(C)[C@]1(C)CC2 [MASLINIC ACID METHYL ESTER] |  | 17.8 |  |  |  |  |  |  |  |  |  |  |  |  |  |  | 
2 | CC1(C)CC[C@@]23CC[C@]4(C)[C@@](OC2=O)([C@@H]3C1)[C@@H](Br)C[C@@H]1[C@@]2(C)C[C@@H](O)[C@H](O)C(C)(C)[C@@H]2CC[C@]14C | 36.5 | 25.9 |  | > 90 |  |  |  |  | 29.1 |  |  |  | 43.1 |  |  |  | 
3 | CC(=O)O[C@H]1CC[C@]2(C)[C@H]3C[C@H](O)[C@]45OC(=O)[C@@]6(CCC(C)(C)C[C@H]64)CC[C@@]5(C)[C@]3(C)CC[C@H]2C1(C)C | > 90 | 63.2 | > 90 | > 90 | 1.54 |  |  | > 90 | > 90 | 74.74 | 11.84 | 11.89 | 85.7 | 51.879 | 15.86 | 32.261 | inactive
4 | CC1(C)CC[C@]2(C(=O)OCc3ccccc3)CC[C@]3(C)[C@H](C(=O)C[C@@H]4[C@@]5(C)CC[C@H](O)C(C)(C)[C@@H]5CC[C@]43C)[C@@H]2C1 |  |  |  |  | 0.62 |  |  |  |  | 74.47 | 13.82 | 11.08 |  |  |  |  | 
5 | CC1(C)CC[C@]2(C(=O)O)CC[C@]3(C)C(=CC[C@@H]4[C@@]5(C)C[C@@H](O)[C@H](O)C(C)(C)[C@@H]5CC[C@]43C)[C@@H]2C1 [MASLINIC ACID] |  |  |  |  |  |  |  | 16.6 |  |  |  |  | 21.4 |  |  |  | 
6 | CC1(C)CC[C@]2(C(=O)O)CC[C@]3(C)C(=CC[C@@H]4[C@@]5(C)CC[C@H](O)C(C)(C)[C@@H]5CC[C@]43C)[C@@H]2C1 [OLEANOLIC_ACID] | > 60 | 14 | > 60 | 38.8 |  |  |  | > 60 | 72.3 |  |  |  | 76.4 |  |  |  | 
7 | CC1(C)CC[C@@]23CC[C@]4(C)[C@@](OC2=O)([C@@H]3C1)[C@@H](I)C[C@@H]1[C@@]2(C)C[C@@H](O)[C@H](O)C(C)(C)[C@@H]2CC[C@]14C | 72.1 | 31.5 |  | > 90 |  |  |  |  | 34.4 |  |  |  | 80.2 |  |  |  | 
8 | CC1(C)CC[C@@]23CC[C@]4(C)[C@@](OC2=O)([C@@H]3C1)[C@@H](O)C[C@@H]1[C@@]2(C)C[C@@H](O)[C@H](O)C(C)(C)[C@@H]2CC[C@]14C | > 90 | 39.9 | 78.4 | 92.8 |  |  |  | > 90 | > 90 |  |  |  | 22.1 |  |  |  | 
9 | CN[C@@H]1C[C@H]2O[C@@](C)([C@@H]1OC)n1c3ccccc3c3c4c(c5c6ccccc6n2c5c31)C(=O)NC4 [STAUROSPORINE] |  |  |  |  |  |  |  | 0.4 |  |  |  |  |  |  |  |  | 

The next lines start with results.

Row | IC50 (8505C) [µM] | Structure (SMILES) | IC50 (A2780 [1]) [µM] | IC50 [2] [µM] | IC50 (HT-29) [µM] | Activity (A2780 [3]) [%] | Activity (A2780 [4]) | Activity (A2780 [5]) [%] | IC50 (MCF7) [µM] | IC50 (A549) [µM] | Activity (A2780 [6]) [%] | Activity (A2780 [7]) [%] | Activity (A2780 [8]) [%] | IC50 (NIH3T3) [µM] | Activity (A2780 [9]) [%] | Activity (A2780 [10]) [%] | Activity (A2780 [11]) [%] | Activity (A2780 [12])
10 | 13 | COC(=O)[C@]12CCC(C)(C)C[C@H]1C1=CC(=O)[C@@H]3[C@@]4(C)CC[C@H](O)C(C)(C)[C@@H]4CC[C@@]3(C)[C@]1(C)CC2 | 6.6 | 15.6 | 18.5 | 3.11 | Active | >50 | 21.3 | 15.1 | 33.08 | 34.13 | 29.68 | 24.8 |  |  |  | 
11 | 20.6 | COC(=O)[C@]12CC[C@@H](C)[C@H](C)[C@H]1C1=CC[C@@H]3[C@@]4(C)CC[C@H](O)C(C)(C)[C@@H]4CC[C@@]3(C)[C@]1(C)CC2 [METHYL URSOLATE] | 15.3 | 17.7 | 25.4 |  |  |  | 22.2 | 20.2 |  |  |  |  |  |  |  | 
12 | 23.3 | COC(=O)[C@]12CCC(C)(C)C[C@H]1C1=C(O)C(=O)[C@@H]3[C@@]4(C)CC[C@H](O)C(C)(C)[C@@H]4CC[C@@]3(C)[C@]1(C)CC2 | 17.5 | 21.2 | 15.3 | 6.65 |  | >50 | 25.8 | 25.6 | 25.72 | 48.08 | 19.74 | 25.8 | 59.438 | 18.968 | 21.594 | 
13 | 13.3 | COC(=O)[C@]12CCC(C)(C)C[C@H]1C1=CC[C@@H]3[C@@]4(C)C[C@@H](OC(C)=O)[C@H](OC(C)=O)C(C)(C)[C@@H]4CC[C@@]3(C)[C@]1(C)CC2 | 6.8 | 8.6 | 26.3 |  |  |  | > 30 | 7.8 |  |  |  | 30.5 |  |  |  | 
14 | 16.2 | COC(=O)[C@]12CCC(C)(C)C[C@H]1C1=CC(=O)[C@@H]3[C@@]4(C)CC[C@H](OC(C)=O)C(C)(C)[C@@H]4CC[C@@]3(C)[C@]1(C)CC2 | 40 | 24.1 | 29.4 | 1.4 |  |  |  | 66.1 | 72.75 | 13.28 | 12.57 | 33.6 | 56.831 | 17.835 | 25.334 | 
15 | 29.1 | CC1(C)CC[C@]2(C(=O)OCc3ccccc3)CC[C@]3(C)C(=CC[C@@H]4[C@@]5(C)CC[C@H](O)C(C)(C)[C@@H]5CC[C@]43C)[C@@H]2C1 | 23 | 28 | 28.7 |  |  |  | 15.8 | 28 |  |  |  | 22.4 |  |  |  | 
16 | 20.5 | COC(=O)[C@]12CCC(C)(C)C[C@H]1C1=CC[C@@H]3[C@@]4(C)CC[C@H](OC(C)=O)C(C)(C)[C@@H]4CC[C@@]3(C)[C@]1(C)CC2 | 8.6 | 34.1 | 26.7 | 2.41 |  |  | 16.7 | 26.1 | 72.47 | 15.68 | 9.43 | 34.3 | 55.294 | 15.901 | 28.805 | inactive
17 | 10.3 | COC(=O)[C@]12CCC(C)(C)C[C@H]1[C@H]1C(=O)C[C@@H]3[C@@]4(C)C[C@@H](OC(C)=O)[C@H](OC(C)=O)C(C)(C)[C@@H]4CC[C@@]3(C)[C@]1(C)CC2 | 11.6 | 9.6 | 17.6 |  |  |  | 23.8 | 14.1 |  |  |  | 31.7 |  |  |  | 
18 | 18 | CC1(C)CC[C@@]23CC[C@]4(C)[C@@](OC2=O)([C@@H]3C1)[C@@H](Cl)C[C@@H]1[C@@]2(C)C[C@@H](O)[C@H](O)C(C)(C)[C@@H]2CC[C@]14C | 34.2 |  | 510 |  |  |  |  | 33.1 |  |  |  | > 90 |  |  |  | 
